Only some compounds are listed: those with a hit (about 2.2% of all), similar ones and a draw of the others.
HIV Env fusion: inhibitors of HIV Env-mediated cell fusion; 360,000 tested, 1.1% active; inhibition, % at 12.3 µM; HeLa-JRFL Env/CEM21 cell fusion, luciferase; AID 651610;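 active = mean replicate inhibition score of at least 50 and every replicate individually at or above 50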;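 note: 0% = plate neutral controls and 100% = maraviroc near 300 nM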
NR2E3 ag-1: activates human photoreceptor nuclear receptor NR2E3 | Q9Y5X4 | GST-NR2E3/biotin-RetCOR TR-FRET, 1536-well | inhibition of corepressor binding, % at 4.78 µM | 320,000 tested, 0.12% active;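 active = percent inhibition above the cutoff of mean plus 3 SD of all tested compounds, set per screening campaign, cut at about 20% in these data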;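 note: 0% = DMSO wells and 100% = biotin wells as full block of FRET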
Target sequence (Q9Y5X4 whole entry, looked up): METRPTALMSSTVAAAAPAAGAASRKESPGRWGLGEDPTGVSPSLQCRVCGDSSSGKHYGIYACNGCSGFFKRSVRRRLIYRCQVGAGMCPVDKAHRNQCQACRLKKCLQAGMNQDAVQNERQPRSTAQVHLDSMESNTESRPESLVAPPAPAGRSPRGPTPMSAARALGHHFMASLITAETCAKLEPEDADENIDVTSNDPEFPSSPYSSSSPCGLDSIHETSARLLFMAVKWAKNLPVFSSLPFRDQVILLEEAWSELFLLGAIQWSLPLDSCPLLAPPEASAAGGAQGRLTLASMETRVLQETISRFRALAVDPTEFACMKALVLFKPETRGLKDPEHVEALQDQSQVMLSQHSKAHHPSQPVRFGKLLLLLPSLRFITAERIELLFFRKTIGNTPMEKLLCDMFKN
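Test system: GST-NR2E3 and biotin-RetCOR proteins | Quantity: 1.35 nM GST-tagged NR2E3 final | Medium: Tris pH 7.5 | Also added: 7 nM biotin-RetCOR | Dosing: Compound at 4.8 µM, single dose | Timing: 5 h at 4 °C | Detection: Time-resolved FRET | Read-out basis: Percent inhibition | Benchmarks: Biotin wells as high control, 0.6% DMSO wells as low control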
NR2E3 ag-2: activates human NR2E3 receptor; CHO-S Gal4-NCOR/VP16-NR2E3 two-hybrid, luciferase; inhibition of corepressor binding, % at 3.98 µM; 360,000 tested, 0.35% active;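 active = inhibition above the mean of all tested compounds plus 3 SD, cut at about 70% in these data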;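 note: 0% = DMSO with NR2E3 transfected cells and 100% = cells lacking NR2E3 construct; higher means lower luciferase signal from less NR2E3 corepressor binding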
FXN GAA850 act: frataxin GAA850 promoter activation. HEK293 lucGAA850 FXN promoter luciferase reporter, 24 h; percent of 10 µM SAHA response. activation, % at 6 µM. 360,000 tested, 0.56% active;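 active = activation above the average of all compounds screened plus 3 SD, cutoff fixed separately per campaign, cut at about 7.5% in these data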;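 note: 0% = DMSO wells and 100% = 10 µM SAHA wells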
V-ATPase pHluor: alters yeast V-ATPase proton transport. S. cerevisiae, pHLuorin cytosolic pH fluorescence. response, % at 10 µM. 350,000 tested, 0.37% active; in the data active = response mostly above about 7.3%, no sharp cut-off; inactive = mostly below about 5.4%; note: actives read high
GalR3 antag: antagonists of human GalR3 | O60755 | HEK293 GalR3-CNG cAMP membrane potential fluorescence; galR3 body fused to GalR1 C-terminus | inhibition, % at 3 µM | 360,000 tested, 0.44% active | AID 651719;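 active = inhibition above the screen-wide average plus 3 SD, cut at about 13% in these data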;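 note: forskolin and galanin both at EC90 stimulate the cells; cAMP rise reported by CNG channel membrane potential dye signal; 0% = forskolin plus galanin with DMSO and 100% = forskolin alone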
GalR3 antag conf: GalR3 (human) antagonism, confirmation | shares compounds with GalR3 antag | inhibition, % at 3 µM | 1,600 tested, 59% active | HEK293 GalR3 CNG cAMP biosensor, membrane potential fluorescence; galR3 fused to GalR1 carboxy tail; challenged with forskolin and galanin at EC90;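 active = inhibition above the primary screen's cutoff, the mean inhibition of all screened compounds plus 3 SD, cut at about 13% in these data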;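 note: 0% = forskolin plus galanin and 100% = forskolin alone with DMSO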
HEK-CNG parental: acts as nonspecific agonist in parental HEK-CNG cells. shares compounds with GalR3 antag. HEK293-CNG parental cells, cAMP membrane potential fluorescence; normalised: DMSO wells 0%, forskolin wells 100%. 1,600 tested, 10% active. AID 652268. activation, % at 3 µM; in the data active = activation above about 1.3%
Starred values were filed as active, the others as inactive; i = inactive; / = not tested or not shown; ! = not active in a repeat; [ ] = dose if it differs, or a comment.

SMILES	HIV Env fusion	NR2E3 ag-1	NR2E3 ag-2	FXN GAA850 act	V-ATPase pHluor	GalR3 antag	GalR3 antag conf	HEK-CNG parental
CCCNC(=O)[C@@H]1c2ccccc2C(=O)N(CC23CC4CC(CC(C4)C2)C3)[C@H]1c1ccc(CO)cc1	27.9[16.7 µM]	/	/	/	/	/	/	/
COc1ccc(CCC(=O)OCC(=O)Nc2sccc2C(N)=O)cc1OC	/	/	-7.4	-3.1	-0.3	98.8*	91.8*	-0.1
COc1ccc(OC)c(-c2nnc3n2N=C(c2ccc(OC)c(OC)c2)CS3)c1	i	/	32.8	1.0	-1.4	50.0*	33.8*	1.5*
CO[C@H]1CN(C)C(=O)c2cc(NC(=O)c3ccccc3F)ccc2OC[C@H](C)N(C(C)=O)C[C@H]1C	3.9[16.7 µM]	/	/	/	/	/	/	/
CCCCOc1ccc(C(=O)Nc2ccncc2)cc1	/	-3.6	7.4	-4.2	1.1	56.7*	101.8*	-0.1
Cc1c(C(=O)NCc2cccc([N+](=O)[O-])c2)sc(=O)n1Cc1ccccc1F	3.5	/	19.2	-1.6	/	-0.8	/	/
CO[C@@H]1CN(C)C(=O)c2cc(NC(=O)NC(C)C)ccc2OC[C@H](C)N(CCC(F)(F)F)C[C@@H]1C	-5.0[16.7 µM]	/	/	/	/	/	/	/
COc1ccc(-c2cn(-c3ccccc3)c3[n+]2CCS3)cc1	24.5	-1.4	1.9	-2.4	1.6	15.6*!	0.0	-0.1
Cc1occc1C(=O)Nc1ccc([N+](=O)[O-])cc1Br	-31.6	0.9	2.6	2.1	3.3	-1.2	/	/
O=C(C1=C[C@H](C2CCCCC2)C[C@H](OCc2ccc(CO)cc2)O1)N1CCCC1	-11.9[16.7 µM]	/	/	/	/	/	/	/
COC(=O)C1=C[C@@H](C(=O)OC)[C@@H]2C3=C(C(=O)[C@]2(CC(C)C)NC(=O)c2ccccc2)[C@H](C)n2c(=O)n(-c4ccccc4)c(=O)n2[C@@H]3C1	32.6	3.2	-12.9	1.7	0.9	13.5*	1.8	0.0
COc1cc(C#Cc2c(-c3ccccc3OC)oc3ccccc23)cc(OC)c1	-8.2	-1.4	2.6	2.6	-2.3	13.4*	6.0	0.3
COc1ccc(CNC(=O)C2CCN(S(=O)(=O)c3ccc4c(c3)CC(C)N4C(=O)C3CC3)CC2)cc1 (stereo not given)	10.2	-0.5	-5.0	-0.9	0.0	-0.2	/	/
C[C@@H]1CN([C@H](C)CO)C(=O)c2cc(NC(=O)C3CCCCC3)ccc2O[C@@H](C)CCCCO[C@H]1CN(C)Cc1ccc2c(c1)OCO2	-9.2[16.7 µM]	/	/	/	/	/	/	/
COc1cc(/C=N/n2cnnc2)ccc1OCc1ccc(C)cc1	/	0.0	-92.3	5.6	4.0	58.8*	43.5*	0.4
CCCCCCn1c(NCC)nc2c1c(=O)n(C)c(=O)n2C	/	-1.9	58.2	-3.4	-1.5	31.6*	76.6*	0.5
Cc1cc(=O)[nH]c2ccc(S(=O)(=O)NCc3ccccc3)cc12	11.1	0.8	2.0	1.9	-3.6	57.0*	27.0*	-0.1
Nc1ncnc2c1ncn2[C@@H]1O[C@H](CO)[C@@H](O)[C@H]1O	31.7	-0.2	20.0	0.2	0.5	112.2*	-19.7	5.8*
COC(=O)C1CCN(Cc2c(C(=O)N3C[C@@H](C)O[C@@H](C)C3)nc3ccc(Cl)cn23)CC1	5.3	0.0	11.1	1.9	0.5	-3.8	/	/
COc1ccc(C(=O)OC(C)CN2CCOCC2)cc1OC (stereo not given)	/	0.3	12.0	1.5	-3.2	/	2.8	-0.1
CCC1Oc2ccc(C)cc2N(CC(=O)NCc2cccs2)C1=O (stereo not given)	-7.0	3.2	4.1	0.3	2.5	-6.5	/	/
CCN(CC)S(=O)(=O)c1cccc(NC(=O)COC(=O)c2[nH]c(C)c(C(C)=O)c2C)c1	25.7	/	41.8	-4.6	/	28.3*	97.3*	-0.3
CCOC(=O)c1ccc(N=c2sc(C(=O)OC)cc(=O)n2CCCN2CCOCC2)cc1	23.3	-1.1	-13.5	1.1	-0.3	/	/	/
Cc1ccc(S(=O)(=O)N(C)Cc2ccc(C(=O)N/N=C/c3ccc(OC(F)F)cc3OC(F)F)cc2)cc1	66.2*	2.1	14.2	-2.8	-1.8	80.3*	28.2*	-0.3

Bioassay records from PubChem BioAssay.
